Measured values taken from ChEMBL document CHEMBL2163314, “Potent aminocyclitol glucocerebrosidase inhibitors are subnanomolar pharmacological chaperones for treating gaucher disease” (J Med Chem, 2012).
Calls of active or inactive are those of the source. The rule behind the calls is not given here.

Columns and labels:
[1] = target: T1, Lysosomal acid glucosylceramidase (Homo sapiens, UniProt P04062); experiment: Binding affinity to recombinant imiglucerase using 4-methylumbelliferyl-beta-D-glucopyranoside as substrate preincubated for 30 mins before substrate addition by Lineweaver-Burk plot assay
T1 sequence (P04062 whole entry): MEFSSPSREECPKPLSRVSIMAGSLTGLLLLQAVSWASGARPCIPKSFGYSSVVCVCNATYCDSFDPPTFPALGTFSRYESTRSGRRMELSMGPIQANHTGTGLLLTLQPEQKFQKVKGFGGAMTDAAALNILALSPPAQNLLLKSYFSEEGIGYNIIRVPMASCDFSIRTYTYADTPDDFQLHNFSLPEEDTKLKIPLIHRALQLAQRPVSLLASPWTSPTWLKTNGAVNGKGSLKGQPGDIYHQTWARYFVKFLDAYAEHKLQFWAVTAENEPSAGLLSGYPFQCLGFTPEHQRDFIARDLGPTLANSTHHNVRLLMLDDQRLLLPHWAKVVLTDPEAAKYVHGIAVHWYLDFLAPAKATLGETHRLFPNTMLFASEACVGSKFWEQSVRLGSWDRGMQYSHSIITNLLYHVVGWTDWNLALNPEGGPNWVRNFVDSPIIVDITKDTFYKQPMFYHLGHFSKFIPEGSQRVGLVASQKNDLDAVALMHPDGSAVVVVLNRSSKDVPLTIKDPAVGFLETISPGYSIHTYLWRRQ

Saccharomyces cerevisiae = experiment: Inhibition of bakers yeast alpha-glucosidase at100 uM
[2] = target: T2, Alpha-galactosidase A (Homo sapiens) (UniProt P06280); experiment: Inhibition of lysosomal alpha-galactosidase in human fibroblast at 50 uM after 24 hrs
T2 sequence (whole entry): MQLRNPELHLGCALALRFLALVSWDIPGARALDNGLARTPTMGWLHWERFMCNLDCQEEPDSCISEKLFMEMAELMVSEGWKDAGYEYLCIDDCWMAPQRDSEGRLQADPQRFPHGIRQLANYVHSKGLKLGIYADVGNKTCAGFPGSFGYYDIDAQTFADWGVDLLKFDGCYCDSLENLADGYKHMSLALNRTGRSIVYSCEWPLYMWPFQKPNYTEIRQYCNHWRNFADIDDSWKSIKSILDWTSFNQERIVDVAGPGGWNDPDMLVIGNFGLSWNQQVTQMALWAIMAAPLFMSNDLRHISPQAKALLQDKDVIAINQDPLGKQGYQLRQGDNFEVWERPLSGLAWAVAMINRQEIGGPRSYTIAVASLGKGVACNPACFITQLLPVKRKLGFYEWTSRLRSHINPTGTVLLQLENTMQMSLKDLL
Summary of the method: (§1)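 Wild-type human fibroblasts (DMEM, 10% FBS, passages 14–30) were plated overnight, then exposed to compound in fresh medium for 24 h at 37 °C, 5% CO2. Lysosomal enzyme activity was then assayed in intact monolayers after the medium was removed. Triplicate determinations.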

[3] = target: T3, Non-lysosomal glucosylceramidase (Mus musculus) (UniProt Q69ZF3); experiment: Inhibition of GBA2 activity in mouse tissue homogenate at 50 uM
T3 sequence (whole entry): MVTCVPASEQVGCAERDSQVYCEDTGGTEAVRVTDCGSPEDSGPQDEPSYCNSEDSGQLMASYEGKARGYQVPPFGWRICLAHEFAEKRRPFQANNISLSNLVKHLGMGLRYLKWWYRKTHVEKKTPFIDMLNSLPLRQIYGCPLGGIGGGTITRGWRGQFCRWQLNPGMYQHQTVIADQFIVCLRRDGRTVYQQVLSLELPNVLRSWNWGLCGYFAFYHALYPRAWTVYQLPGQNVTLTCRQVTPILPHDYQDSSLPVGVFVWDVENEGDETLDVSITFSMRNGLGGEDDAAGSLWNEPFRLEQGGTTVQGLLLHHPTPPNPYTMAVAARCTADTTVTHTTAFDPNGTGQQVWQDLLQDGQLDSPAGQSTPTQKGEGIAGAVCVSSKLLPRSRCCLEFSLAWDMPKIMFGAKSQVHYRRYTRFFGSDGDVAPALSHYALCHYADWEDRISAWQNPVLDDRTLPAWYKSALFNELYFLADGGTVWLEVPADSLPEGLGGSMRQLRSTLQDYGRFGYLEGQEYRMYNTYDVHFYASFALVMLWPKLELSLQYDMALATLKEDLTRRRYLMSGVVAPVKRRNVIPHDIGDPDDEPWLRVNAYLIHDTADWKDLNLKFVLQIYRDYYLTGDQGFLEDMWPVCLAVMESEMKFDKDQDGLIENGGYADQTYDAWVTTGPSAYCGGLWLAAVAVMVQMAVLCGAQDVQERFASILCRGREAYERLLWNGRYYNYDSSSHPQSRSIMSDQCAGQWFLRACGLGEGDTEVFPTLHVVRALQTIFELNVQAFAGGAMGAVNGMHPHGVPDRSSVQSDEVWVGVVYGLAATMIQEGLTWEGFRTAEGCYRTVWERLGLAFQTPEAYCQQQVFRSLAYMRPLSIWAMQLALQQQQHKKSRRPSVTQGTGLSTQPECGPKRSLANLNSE
Summary of the method: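 Mouse tissue homogenates were used to separate nonlysosomal GBA2 from lysosomal GCase β-glucosidase activity. Compounds were screened at 50 and 5 μM with 3 mM substrate. Two independent experiments, each run in duplicate.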

Oryza sativa = experiment: Inhibition of rice alpha-glucosidase at 100 uM
[4] = target: Lysosomal alpha-glucosidase (Homo sapiens) (UniProt P10253); experiment: Inhibition of lysosomal alpha-glucosidase in human fibroblast at 50 uM after 24 hrs; summary of the method: as §1
[5] = target: Alpha-galactosidase (Coffea arabica) (UniProt Q42656); experiment: Inhibition of green coffee beans alpha-galactosidase at 100 uM
Sequence of Alpha-galactosidase (Coffea arabica) (Q42656 16-378 limits assumed): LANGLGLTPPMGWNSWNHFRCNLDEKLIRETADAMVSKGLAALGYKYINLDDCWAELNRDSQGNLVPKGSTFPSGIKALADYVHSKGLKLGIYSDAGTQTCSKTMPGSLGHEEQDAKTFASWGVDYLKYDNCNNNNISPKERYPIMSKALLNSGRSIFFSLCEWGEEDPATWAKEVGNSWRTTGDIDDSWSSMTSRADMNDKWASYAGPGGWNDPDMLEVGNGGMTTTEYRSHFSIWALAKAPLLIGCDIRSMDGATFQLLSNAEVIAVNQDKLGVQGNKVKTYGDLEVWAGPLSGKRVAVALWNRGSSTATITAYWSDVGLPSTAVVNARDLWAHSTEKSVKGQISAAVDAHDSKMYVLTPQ

[6] = target: T1, Lysosomal acid glucosylceramidase; experiment: Competitive inhibition of recombinant Imiglucerase using 4-methylumbelliferyl-beta-D-glucopyranoside as substrate preincubated for 30 mins before substrate addition at pH 7.0 Lineweaver-Burk plot assay
[7] = Stabilization of recombinant imiglucerase at 1 uM at 48 degC after 60 mins by fluorimetry relative to incubation at 37 degC
Summary of the method: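 Imiglucerase (2 mg/mL aliquots) heated at 48 °C with compound, three concentrations. At set times, residual activity measured with 4 mM 4-MU-β-glucoside (McIlvaine pH 5.2, Triton X-100, taurocholate) after acetate-phosphate pH 5.0, 10 min at 37 °C. Read at 355/460 nm. Ratio is relative enzymatic activity, inhibitor vs control, taken at 60 min. Activity relative to unheated (37 °C) enzyme; triplicate.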

| Ratio [7] | SMILES | Ki [1] [nM] | inhibition (Saccharomyces cerevisiae) | inhibition [2] | inhibition [3] | inhibition (Oryza sativa) | inhibition [4] | inhibition [5] | IC50 [6] [nM] |
| --- | --- | --- | --- | --- | --- | --- | --- | --- | --- |
|  | CCCCCCCCCN[C@H]1[C@H](O)[C@@H](O)[C@H](O)[C@@H](O)[C@@H]1O | 1900 | inactive | inactive | Active | inactive | inactive | inactive | 780 |
| 29 | CCCCCCCCCN[C@H]1[C@H](O)[C@@H](O)[C@H](O)[C@@H](O)[C@H]1OCCCCCCCCC.Cl | 1 | inactive |  | Active | inactive |  | inactive | 5 |
| 1.2 | CCCCCCCCCN(CCCCCCCCC)[C@@H]1[C@H](O)[C@H](O)[C@@H](O)[C@H](O)[C@H]1O.Cl | 820 | inactive |  | Active | inactive |  | inactive | 530 |
|  | CCCCCCCCCN[C@H]1[C@H](O)[C@@H](O)[C@H](O)[C@@H](O)[C@@H]1OC.Cl | 1580 | inactive | inactive | Active | inactive | inactive | inactive | 670 |
| 5.2 | CCCCCCCCCN[C@H]1[C@H](O)[C@@H](O)[C@H](O)[C@@H](O)[C@@H]1OCCCCCCCCC.Cl | 280 | inactive |  | Active | inactive |  | inactive | 170 |
|  | CCCCCCCCCN[C@@H]1[C@H](O)[C@@H](O)[C@H](O)[C@@H](O)[C@@H]1O | 17900 | inactive | inactive | 92% | inactive | inactive | inactive | 24900 |
| 2.2 | CCCCCCCCCO[C@H]1[C@@H](N)[C@H](O)[C@@H](O)[C@H](O)[C@H]1O.Cl | 130 | inactive | inactive | Active | inactive | inactive | inactive | 120 |

| SMILES | Ratio [7] | Ki [1] [nM] | inhibition (Saccharomyces cerevisiae) | inhibition [2] | inhibition [3] | inhibition (Oryza sativa) | inhibition [4] | inhibition [5] | IC50 [6] [nM] |
| --- | --- | --- | --- | --- | --- | --- | --- | --- | --- |
| CCCCCCCCCN[C@H]1[C@H](O)[C@@H](O)[C@H](O)[C@@H](O)[C@H]1OC.Cl | 2 | 53 | inactive | inactive | Active | inactive | inactive | inactive | 19 |
| CCCCCCCCCN[C@@H]1[C@H](O)[C@H](O)[C@@H](O)[C@H](O)[C@H]1O.Cl | 5 | 32 | inactive | inactive | Active | inactive | inactive | inactive | 25 |
